Laboratory results reported in ChEMBL document CHEMBL3877298, “Discovery of benzimidazole derivatives as modulators of mitochondrial function: A potential treatment for Alzheimer's disease” (Eur J Med Chem, 2017).

Legend:
[1] = target: Translocator protein (Mus musculus) (UniProt P50637); assay: Inhibition of TSPO in mouse HT22 cells assessed as protection against amyloid beta (1 to 42)-induced mitochondrial membrane potential loss by measuring recovery of ATP production at 5 uM preincubated for 10 mins followed by amyloid beta (1 to 42) addition measured after 7 hrs by luciferase reporter gene assay relative to control; format: cell-based; parameters: scale not given: the % may be the effect or the level left; settings: HT-22
Chain of Translocator protein (Mus musculus) (P50637 whole entry, looked up): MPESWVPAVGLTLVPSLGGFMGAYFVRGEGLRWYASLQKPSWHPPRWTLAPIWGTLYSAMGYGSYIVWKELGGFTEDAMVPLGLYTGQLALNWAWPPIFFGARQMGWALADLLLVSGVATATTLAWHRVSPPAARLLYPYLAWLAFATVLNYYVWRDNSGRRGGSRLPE
Outline: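 HT22 cells at 7000 per well were given compound (5 µM) for 10 min at 37 °C, then Aβ1-42 (5 µM) or DMSO vehicle, and incubated 7 h. Cells were washed, lysed in 1% Triton X-100, and protein-equalised by BCA. ATP was measured by luciferin/luciferase luminescence and normalised to vehicle.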

[2] = target: Translocator protein (Mus musculus) (UniProt P50637); assay: Inhibition of TSPO in mouse HT22 cells assessed as inhibition of amyloid beta (1 to 42)-induced ROS generation at 5 uM after 6 hrs by DCFDA staining based fluorescence assay relative to control; format: cell-based; settings: HT-22
[3] = target: T1, CYP1A2 (Homo sapiens, UniProt P05177); assay: Inhibition of recombinant human CYP1A2 expressed in baculosomes coexpressing rabbit NADPH-P450 reudctase assessed as residual activity at 10 uM preincubated for 5 mins followed by substrate and NADP+ addition measured after 20 mins by fluorescence assay relative to control; format: ADME; settings: read-out: Activity
T1 sequence (P05177 whole entry): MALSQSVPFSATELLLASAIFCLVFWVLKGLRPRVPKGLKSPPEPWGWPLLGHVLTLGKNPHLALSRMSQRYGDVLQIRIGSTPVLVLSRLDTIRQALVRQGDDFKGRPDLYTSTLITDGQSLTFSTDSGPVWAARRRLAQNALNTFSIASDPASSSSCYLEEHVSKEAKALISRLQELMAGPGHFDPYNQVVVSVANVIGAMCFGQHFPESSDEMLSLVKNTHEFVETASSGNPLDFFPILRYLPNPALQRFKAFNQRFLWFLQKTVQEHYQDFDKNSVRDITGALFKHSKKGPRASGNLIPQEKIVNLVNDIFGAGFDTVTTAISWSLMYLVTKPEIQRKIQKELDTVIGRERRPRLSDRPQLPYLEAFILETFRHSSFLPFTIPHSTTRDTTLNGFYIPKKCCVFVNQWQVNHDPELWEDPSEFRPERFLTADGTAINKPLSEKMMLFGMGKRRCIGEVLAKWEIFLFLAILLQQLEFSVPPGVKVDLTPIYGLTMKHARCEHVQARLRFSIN
Outline: (§1)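 Vivid CYP450 kit: recombinant human CYP isozyme in Baculosomes with rabbit NADPH-P450 reductase, plus regeneration system (3.3 mM glucose-6-phosphate, 0.3 U/mL G6PDH in 100 mM potassium phosphate, pH 8.0). Mixture preincubated with sample for 5 min at 37 °C. Vivid substrate and 0.1 mM NADP+ were then added, and remaining activity read by fluorescence after 20 min.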

[4] = target: CYP2D6 (Homo sapiens, UniProt P10635); assay: Inhibition of recombinant human CYP2D6 expressed in baculosomes coexpressing rabbit NADPH-P450 reudctase assessed as residual activity at 10 uM preincubated for 5 mins followed by substrate and NADP+ addition measured after 20 mins by fluorescence assay relative to control; format: ADME; settings: read-out: Activity; outline: as §1
Chain of CYP2D6 (P10635 whole entry): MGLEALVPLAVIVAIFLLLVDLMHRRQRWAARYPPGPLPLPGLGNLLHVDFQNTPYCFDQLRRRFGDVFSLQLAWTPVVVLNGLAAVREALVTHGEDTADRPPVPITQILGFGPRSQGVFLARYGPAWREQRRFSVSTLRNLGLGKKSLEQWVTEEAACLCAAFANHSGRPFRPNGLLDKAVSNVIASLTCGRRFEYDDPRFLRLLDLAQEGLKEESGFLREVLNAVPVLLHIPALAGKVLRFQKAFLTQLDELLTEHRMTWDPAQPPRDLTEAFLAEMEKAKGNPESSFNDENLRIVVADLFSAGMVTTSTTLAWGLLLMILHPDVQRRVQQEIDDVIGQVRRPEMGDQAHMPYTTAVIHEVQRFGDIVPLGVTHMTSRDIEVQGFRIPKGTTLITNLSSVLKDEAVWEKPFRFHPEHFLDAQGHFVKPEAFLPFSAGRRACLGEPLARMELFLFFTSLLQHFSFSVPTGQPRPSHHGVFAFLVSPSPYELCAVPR

[5] = target: CYP3A4 (Homo sapiens, UniProt P08684); assay: Inhibition of recombinant human CYP3A4 expressed in baculosomes coexpressing rabbit NADPH-P450 reudctase assessed as residual activity at 10 uM preincubated for 5 mins followed by substrate and NADP+ addition measured after 20 mins by fluorescence assay relative to control; format: ADME; settings: read-out: Activity; outline: as §1
Chain of CYP3A4 (P08684 whole entry): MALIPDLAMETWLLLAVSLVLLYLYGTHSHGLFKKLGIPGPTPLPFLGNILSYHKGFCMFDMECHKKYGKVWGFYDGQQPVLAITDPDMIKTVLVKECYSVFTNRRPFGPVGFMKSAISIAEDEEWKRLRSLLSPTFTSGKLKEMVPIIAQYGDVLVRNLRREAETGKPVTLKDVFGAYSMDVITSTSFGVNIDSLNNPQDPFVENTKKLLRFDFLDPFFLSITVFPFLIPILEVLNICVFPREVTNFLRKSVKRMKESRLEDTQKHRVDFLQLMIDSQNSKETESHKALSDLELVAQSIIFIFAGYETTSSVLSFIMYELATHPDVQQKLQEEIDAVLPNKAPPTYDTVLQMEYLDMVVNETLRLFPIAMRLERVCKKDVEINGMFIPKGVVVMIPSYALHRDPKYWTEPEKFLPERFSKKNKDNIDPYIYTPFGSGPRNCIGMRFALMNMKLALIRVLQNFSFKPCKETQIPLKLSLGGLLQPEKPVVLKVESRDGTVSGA

[6] = Terminal half life in Sprague-Dawley rat at 10 mg/kg, iv by LC-MS/MS analysis; format: ADME, organism-based; settings: in vivo, read-out: beta t1/2
Outline: (§2)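 Male SD rats, 8 weeks old, given 10 mg/kg intravenously (n = 4). Plasma mixed with carbamazepine internal standard in acetonitrile, vortexed, centrifuged at 10,000×g, and the supernatant analysed by LC-MS/MS. Parameters reported as mean ± SD.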

[7] = Cmax in Sprague-Dawley rat at 10 mg/kg, po by LC-MS/MS analysis; format: ADME, organism-based; parameters: dose 10 mg/kg, route oral; settings: in vivo
Outline: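 Male SD rats, 8 weeks old, acclimatised at least 1 week; compound dissolved at 10 mg/2 mL in N-methyl-2-pyrrolidone/Tween80/water (1:2:7) by 5 min sonication, given 10 mg/kg by oral gavage at 2 mL/kg (n = 5). Heart-puncture blood drawn at 30 min and 3 h, plasma spun and stored at -70 °C. Samples mixed with carbamazepine internal standard in acetonitrile and assayed by LC-MS/MS.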

[8] = Total clearance in Sprague-Dawley rat at 10 mg/kg, iv by LC-MS/MS analysis; format: ADME, organism-based; settings: in vivo; outline: as §2
[9] = Ratio of drug level in brain to plasma in Sprague-Dawley rat at 10 mg/kg, po at 2 hrs post dose by LC-MS/MS analysis; format: ADME, organism-based; settings: brain and plasma, read-out: BPR

`Cc1ccc(C(C)C)cc1NC(=O)Cn1c(Cc2c(Cl)cccc2Cl)nc2ccccc21` showed an Activity [1] of 95%, an inhibition [2] of 85% and an activity at 20 min, 10 µM [3] of 108%. For the same molecule, the activity at 20 min, 10 µM [4] was 140%, the activity at 20 min, 10 µM [5] was 224% and the half-life [6] was 2.62 h. The Cmax [7] was 70 ng/mL, the clearance [8] was 54.5 mL/min/kg and the Kp at 2 h [9] was 1.02.
